# High-throughput results from PubChem.
# Only some compounds are listed: those with a hit (about 1.8% of all), similar ones and a draw of the others.
# M5 ag – agonists of human muscarinic M5 receptor (CHRM5). P08912. CHO-K1 hM5 cells, Fluo-8 calcium fluorescence; 0% DMSO wells, 100% maximal acetylcholine response. activation, % at 3 µM. 360,000 tested, 0.19% active. AID 624037;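 active = activation above the run's mean over test compounds plus 3 SD, cut at about 23% in these data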;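 note: signal is peak over basal fluorescence ratio across the kinetic read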
# Target sequence (P08912 whole entry, looked up): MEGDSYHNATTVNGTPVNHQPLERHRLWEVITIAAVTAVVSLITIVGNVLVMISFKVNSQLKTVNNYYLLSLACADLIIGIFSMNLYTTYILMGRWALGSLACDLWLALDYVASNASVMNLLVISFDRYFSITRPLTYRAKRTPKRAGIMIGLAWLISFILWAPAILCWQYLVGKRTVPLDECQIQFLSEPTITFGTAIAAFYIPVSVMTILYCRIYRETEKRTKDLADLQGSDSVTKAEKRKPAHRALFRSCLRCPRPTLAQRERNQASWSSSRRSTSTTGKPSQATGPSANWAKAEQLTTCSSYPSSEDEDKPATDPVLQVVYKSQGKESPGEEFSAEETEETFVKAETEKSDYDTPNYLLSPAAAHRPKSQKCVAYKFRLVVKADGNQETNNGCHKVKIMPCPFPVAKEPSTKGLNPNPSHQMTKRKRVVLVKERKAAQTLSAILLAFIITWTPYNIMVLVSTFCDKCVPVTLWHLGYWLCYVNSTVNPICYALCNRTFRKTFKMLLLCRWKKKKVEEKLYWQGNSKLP
# CHRM4 antagonist – antagonists of human muscarinic M4 receptor (CHRM4) | AID 624125 | CHO-hM4 cells, ACh EC80, Fluo-8 calcium fluorescence | P08173 | 360,000 tested, 0.73% active | inhibition, % at 3 µM;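 active = inhibition above its plate's cutoff, the mean inhibition of sample wells plus 3 SD, cut at about 27% in these data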;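 note: 0% = acetylcholine EC80 with DMSO and 100% = DMSO without agonist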
# CHRM4 agonist – agonists of human muscarinic M4 receptor (CHRM4) | 360,000 tested, 0.14% active | activation, % at 3 µM | AID 624127 | P08173 | CHO-K1 hM4/Gqi5, Fluo-8 calcium fluorescence; vehicle 0%, full acetylcholine response 100%;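 active = activation above the run mean over all test wells plus 3 SD, cut at about 32% in these data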;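 note: peak over basal fluorescence ratio per well then scaled between controls; 0% = DMSO wells and 100% = acetylcholine at EC100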
# CHRM5 antagonist – blocks acetylcholine activation of human M5 receptor | CHO-hM5 cells, Fluo-8 calcium fluorescence, ACh EC80 | inhibition, % at 3 µM | 360,000 tested, 0.59% active | AID 624040;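 active = inhibition above a per-plate cutoff, the mean of that plate's test compounds plus 3 SD, cut at about 27% in these data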;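 note: 0% = acetylcholine EC80 with DMSO and 100% = DMSO without agonist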
# CHRM4 PAM – CHRM4 positive allosteric modulation; P08173; CHO-K1 hM4/Gqi5, Fluo-8 calcium fluorescence, ACh EC20; 0% = ACh EC20, 100% = maximal ACh; activation, % at 3 µM; 360,000 tested, 0.4% active; AID 624126;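 active = activation above its plate's cutoff, the mean activation of sample wells plus 3 SD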
# M5 PAM – CHRM5 positive allosteric modulation. CHO-K1 hM5, Fluo-8 calcium, ACh EC20 PAM; 0% = ACh EC20, 100% = ACh EC100. activation, % at 3 µM. 360,000 tested, 0.3% active. AID 624038;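 active = activation above the run cutoff, the mean activation of all test compounds plus 3 SD, cut at about 18% in these data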
#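 Probe or stimulus: acetylcholine, EC20 level; Assay system: human M5 receptor in CHO-K1 cells; Schedule: compound preincubation 140 s before EC20 acetylcholine addition; Technique: intracellular calcium via Fluo-8 fluorescence; Dosing: single-point, 3 µM nominal; Read-out basis: percent activation from peak-over-basal fluorescence ratio, scaled EC20-to-EC100 acetylcholine; Repeats: one well per compound, no replicates.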
# The depositor's hits bear a star.
SMILES,M5 ag,CHRM4 antagonist,CHRM4 agonist,CHRM5 antagonist,CHRM4 PAM,M5 PAM
CCCCn1c(N)c(N(CC(C)C)C(=O)c2ccc(Br)s2)c(=O)[nH]c1=O,-3,-9,0,-2,5,1
Cc1cc(OCC(=O)N2CCC(C(=O)O)CC2)c2c(C)c(C)c(=O)oc2c1,-1,-15,2,6,-10,-2
Cc1ccc2c(c1)cc1c(=O)n(CC(=O)NCCCc3ccccc3)nc(C)n12,3,32*,19,4,-10,-11
CCCCN1C2=C(C(=O)CC(C)(C)C2)C(c2ccccc2)C2=C1c1ccccc1C2=O (centres undefined),-3,-14,2,1,7,-3
CCN(CC)CC#CCC(O)(c1ccccc1)c1ccccc1,-16,32*,4,29*,-25,-35
COc1ccc(S(=O)(=O)N(C)CC(=O)Nc2ccccc2OC)cc1,-2,34*,2,1,1,0
Cc1cc(C)n(-c2ccc(C(=O)Nc3cccc(S(=O)(=O)N(C)C)c3)cc2)n1,4,7,19,19,-13,-18
CCN(CC)CCCCN1c2ccccc2Sc2ccccc21,-4,73*,10,88*,-17,-22
COC(=O)C1CCN(c2cc(Cl)nc(N)n2)CC1,1,-10,0,5,-1,-4
COc1ccc(CCN(C)C(=O)CN2C(=O)NC3(CCCc4ccccc43)C2=O)cc1OC (centres undefined),0,-29,2,2,27*,-7
Cc1cc(O)c(C(C)C)cc1NC(=O)Nc1ccc([N+](=O)[O-])cc1,1,-7,5,18,1,-3
CCOC(=O)c1cn(Cc2ccccc2)c(C(=O)OC(C)(C)C)c1O,12,15,81*,15,-15,-21
COc1cc(SC)ccc1C(=O)NNC(=O)c1cc(C)oc1C,1,-10,1,-4,10,2
CC1(C)CC(=O)c2cc(C(=O)N3CCCC(C)(C)C3)c(=O)n(-c3ccccc3)c2C1,3,2,1,5,0,0
Cc1ccc(Cl)cc1NC(=O)CN1C(=O)NC(C)(C2CC2)C1=O (centres undefined),1,-12,1,-1,1,5
COc1ccc(CNC(=O)c2sc(=O)n(Cc3ccccc3C)c2C)cc1,41*,-22,24,-3,4,-11
COc1cc(-n2c(=O)c3ccccc3n(Cc3cccc(F)c3)c2=O)cc(OC)c1OC,0,1,0,-17,-6,8
CCc1ccc(C(O)c2ncc(-c3ccc(C)cc3)[nH]2)cc1 (centres undefined),-1,-17,4,-6,8,0
N#Cc1c(N)c(C#N)c(-c2ccc(O)cc2)c2c1CCCC2,0,1,8,3,5,-2
CN(C)C=Nc1ccc2nc3c(cc2c1)[nH]c1ccccc13,-3,11,0,10,0,-1
CON(C)C(=O)CC(CN(Cc1ccccc1)C(=O)OC(C)(C)C)c1ccc(Cl)cc1 (centres undefined),-4,-6,1,-8,-4,-4
Cc1cn([C@H]2C[C@H](O)[C@@H](COS(=O)(=O)O)O2)c(=O)[nH]c1=O,-3,-3,7,0,5,8
CC(C)(C)c1cc(CCC(=O)NNC(=S)NC(=O)c2ccccc2)cc(C(C)(C)C)c1O,14,4,37*,16,-10,-10
Cn1cnnc1SCCC(=O)Nc1ccccc1,7,7,1,-2,38*,3
CCCCN1C[C@H](Cc2ccccc2)[C@@H](CC(=O)NC)C1=O,1,-5,1,-1,5,2
SMILES,M5 ag,CHRM4 antagonist,CHRM4 agonist,CHRM5 antagonist,CHRM4 PAM,M5 PAM
CCc1nc2ccc(C(=O)N3CCN(C(C)=O)CC3)cn2c1N(C=O)Cc1ccc(OC)cc1,1,4,0,-7,-1,-2
CCNC(=O)c1ccc(CSc2nc3ccccc3s2)cc1,-1,-3,16,34*,-8,-12
C[C@@H]1C2CC(C/C2=N\NC(=O)c2ccncc2)C1(C)C (some centres undefined),2,-8,1,12,1,39*
Cc1cc(C)nc(-n2nc(C)c(Sc3ccc(F)cc3)c2N)n1,3,3,2,1,23*,7
O=C(COc1cc2oc(=O)c3c(c2cc1Cl)CCC3)N1C[C@H]2C[C@@H](C1)c1cccc(=O)n1C2,2,-1,1,5,-1,-1
CCCCNC(=O)NC1(C(F)(F)F)Oc2ccccc2O1,-7,-6,0,-7,2,2
CCN1CCN(Cc2ccc(NC(=O)Nc3ccccc3)cc2)CC1,-2,-12,1,-3,1,-4
CCOC(=O)c1sc(NC(=O)CN2C(=O)NC3(CCCCCCC3)C2=O)c(C(=O)OCC)c1C,0,27*,0,-2,11,2
CCN(CC(=O)Nc1ccccc1OC)C(=O)c1ccc(N(C)S(=O)(=O)c2ccc(C)cc2)cc1,-8,-7,19,98*,-4,-30
O=C1CCCN2N=C(SCC(=O)Nc3cccc(C(F)(F)F)c3)SC2=N1,6,12,14,36*,-14,-13
N#Cc1cccc(NC(=O)CSc2ccc3c4c(cccc24)C(=O)c2ccccc2-3)c1,6,11,15,33*,-9,-15
CCS(=O)(=O)c1ccc(-c2cccc(NC(=O)COc3ccc(Cl)cc3)c2)nn1,1,-9,13,-1,1,-2
O=C(/C(N=Nc1cccc([N+](=O)[O-])c1)=C(/O)c1ccc(Br)cc1)C(F)(F)F,4,37*,17,24,-16,-20
O=C1NCCc2c1[nH]c1c(Cl)ccc(Cl)c21,-8,-5,2,-7,13,21*
CCCOc1ccc(C(O)(CCC)CCN2CCCCC2)cc1 (centres undefined),-8,21,3,21,-20,-24
CC1=NN(c2cccc(C(=O)O)c2)C(=O)/C1=C\C=C/c1ccccc1,-2,4,1,-2,24*,2
Cc1ccnc(NC(=O)CCNC(=O)c2ccccc2Cl)c1,-3,-3,1,8,21*,-3
